In ChEMBL document CHEMBL1130120, “N-arylpiperazinyl-N'-propylamino derivatives of heteroaryl amides as functional uroselective alpha 1-adrenoceptor antagonists” (J Med Chem, 1997):

Experiments:
[1] = molecular target: T1, Alpha-1D adrenergic receptor (Rattus norvegicus, UniProt P23944); test: Antagonistic activity against rat aorta for affinity estimates representative of the Alpha-1D adrenergic receptor; type: functional, tissue-based; settings: read-out: pA2 (converted)
T1 sequence (P23944 whole entry): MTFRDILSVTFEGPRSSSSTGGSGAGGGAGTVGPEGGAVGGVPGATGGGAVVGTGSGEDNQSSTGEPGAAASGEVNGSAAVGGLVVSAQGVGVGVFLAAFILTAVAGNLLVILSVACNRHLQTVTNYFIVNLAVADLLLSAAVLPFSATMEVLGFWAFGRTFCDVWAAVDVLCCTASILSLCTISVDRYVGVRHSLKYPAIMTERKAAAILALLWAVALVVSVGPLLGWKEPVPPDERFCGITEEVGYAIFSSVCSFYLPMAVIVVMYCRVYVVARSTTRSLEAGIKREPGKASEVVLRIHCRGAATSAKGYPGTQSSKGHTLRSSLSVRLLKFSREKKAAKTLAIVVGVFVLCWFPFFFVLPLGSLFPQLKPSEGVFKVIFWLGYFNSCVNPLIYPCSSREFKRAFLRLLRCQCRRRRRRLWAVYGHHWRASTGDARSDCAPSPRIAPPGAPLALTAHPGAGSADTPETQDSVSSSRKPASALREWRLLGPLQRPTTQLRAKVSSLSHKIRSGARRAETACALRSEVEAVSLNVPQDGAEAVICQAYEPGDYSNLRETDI
Procedure, shortened: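 Isolated smooth-muscle tissue with cumulative norepinephrine concentration–effect curves (rat aorta, human lower urinary tract). Affinity obtained by full Schild regression for some antagonists. […] Competitive, reversible interaction at a single subtype assumed.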

[2] = molecular target: T2, Alpha-1A adrenergic receptor (Oryctolagus cuniculus, UniProt O02824); test: Antagonistic activity against alpha 1A/1L receptor was assessed in a rabbit bladder neck functional assay; settings: read-out: pA2 (converted)
T2 sequence (O02824 whole entry): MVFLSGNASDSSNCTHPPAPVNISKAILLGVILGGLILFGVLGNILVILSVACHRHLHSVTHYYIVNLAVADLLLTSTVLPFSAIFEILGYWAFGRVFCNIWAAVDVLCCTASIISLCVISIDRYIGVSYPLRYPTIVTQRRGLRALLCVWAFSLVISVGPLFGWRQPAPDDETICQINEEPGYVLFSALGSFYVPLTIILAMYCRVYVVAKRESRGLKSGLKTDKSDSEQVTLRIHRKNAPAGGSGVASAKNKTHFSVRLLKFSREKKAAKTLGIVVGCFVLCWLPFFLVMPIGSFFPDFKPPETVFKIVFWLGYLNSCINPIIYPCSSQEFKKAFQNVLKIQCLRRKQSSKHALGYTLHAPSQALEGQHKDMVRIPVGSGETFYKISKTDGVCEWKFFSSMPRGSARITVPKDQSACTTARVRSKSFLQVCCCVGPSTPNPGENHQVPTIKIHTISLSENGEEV

[3] = molecular target: T3, Alpha-1A adrenergic receptor (Bos taurus, UniProt P18130); test: In vitro for the displacement of [3H]prazosin binding to bovine Alpha-1A adrenergic receptor
T3 sequence (P18130 whole entry): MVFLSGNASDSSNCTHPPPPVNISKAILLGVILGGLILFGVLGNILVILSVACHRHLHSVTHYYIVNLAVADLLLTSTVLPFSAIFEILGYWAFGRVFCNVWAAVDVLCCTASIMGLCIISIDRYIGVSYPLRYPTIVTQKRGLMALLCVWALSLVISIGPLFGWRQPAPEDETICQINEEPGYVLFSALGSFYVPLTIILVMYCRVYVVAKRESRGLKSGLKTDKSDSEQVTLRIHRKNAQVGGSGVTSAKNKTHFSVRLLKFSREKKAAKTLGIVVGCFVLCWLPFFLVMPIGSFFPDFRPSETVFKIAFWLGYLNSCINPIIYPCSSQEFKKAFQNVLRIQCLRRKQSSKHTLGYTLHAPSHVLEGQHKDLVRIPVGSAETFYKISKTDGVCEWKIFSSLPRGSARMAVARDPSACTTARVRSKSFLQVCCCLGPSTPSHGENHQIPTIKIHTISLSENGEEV

SMILES	Kb [1] [nM]	Kb [2] [nM]	Ki [3] [nM]
COc1ccccc1N1CCN(CCCSc2ccccc2C(=O)N(C)C)CC1	12.6	2	
CN(C)C(=O)c1cnc2c(c(C(C)(C)C)nn2C)c1NCCCN1CCN(c2ccccc2OCC(F)(F)F)CC1	63.1	2.51	
COc1ccccc1N1CCN(CCCNc2ccncc2C(=O)N(C)C)CC1	50.1	12.6	0.794
COc1ccccc1N1CCN(CCCNc2ccc(C)cc2C(=O)N(C)C)CC1	20	0.501	
COc1ccccc1N1CCN(CCCNc2nc(C)cc(C)c2C(N)=O)CC1	39.8	10	1.58
CNC(=O)c1cccnc1NCCCN1CCN(c2ccccc2OC)CC1	3.16	1	
COc1ccc(N2CCN(CCCNc3ncccc3C(=O)N(C)C)CC2)c(OC)c1	1000	31.6	
COc1ccccc1N1CCN(CCCNc2ccccc2C(=O)N(C)C)CC1	15.8	1	0.398
COc1cc(C)ccc1N1CCN(CCCNc2ncccc2C(=O)N(C)C)CC1	39.8	0.794	
COc1ccccc1N1CCN(CCCOc2ccccc2C(=O)N(C)C)CC1	31.6	3.98	
COc1ccccc1N1CCN(CCCNc2ncccc2C(=O)C2CC2)CC1	2	0.501	
Cc1ccc(N(CC2=NCCN2)c2cccc(O)c2)cc1 [PHENTOLAMINE]		6.31	0.794
COc1ccccc1N1CCN(CCCNc2ncncc2C(=O)N(C)C)CC1	50.1	3.98	
CN(C)C(=O)c1cccnc1N1CCC(NCCOc2ccccc2-c2cncnc2)CC1	2510	20	
COc1ccccc1N1CCN(CCCNc2ncccc2C(=O)C(C)(C)C)CC1	6.31		0.398
CNC(=O)c1cnc2c(c(C)nn2C)c1NCCCN1CCN(c2ccccc2OCC(F)(F)F)CC1	3.98	0.1	
COc1ccccc1N1CCN(CCCNc2ccccc2C(=O)c2ccccc2)CC1	10	31.6	
COc1cc(F)ccc1N1CCN(CCCNc2c(C(=O)N(C)C)cnc3c2nc(C)n3C)CC1	79.4	0.631	
COc1ccccc1N1CCN(CCCNc2c(C)c(=O)n(C)c(=O)n2C)CC1		3.98	0.501
COc1cc(F)ccc1N1CCN(CCCNc2c(C(=O)N(C)C)cnc3c(C)cccc23)CC1	316	7.94	
Cc1noc2ncc(C(=O)N(C)C)c(NCCCN3CCN(c4ccccc4OCC(F)(F)F)CC3)c12	79.4	1.58	

SMILES	Kb [1] [nM]	Kb [2] [nM]	Ki [3] [nM]
CC(C)(Cc1c[nH]c2ccc(Cl)cc12)NCCOc1ccccc1OCC1CC1		50.1	0.794
CN(C)C(=O)c1cnc2ccccc2c1NCCCN1CCN(c2ccccc2OCC(F)(F)F)CC1	100	3.98	
CCOc1ccccc1OCCNC1CCN(c2ncccc2C(=O)N(C)C)CC1	15.8		3.16
COc1ccccc1N1CCN(CCCNc2ccc(C(=O)N(C)C)cn2)CC1	31.6	25.1	
COc1cc2nc(N3CCN(C(=O)C4CCCO4)CC3)nc(N)c2cc1OC (racemic) [TERAZOSIN]		20	2.51
COc1cc(F)ccc1N1CCN(CCCNc2c(C(=O)N(C)C)c[nH]c3ccn[n+]2-3)CC1	100	0.631	
Cc1nn(C)c2ncc(C(=O)N(C)C)c(NCCCN3CCN(c4ccc(F)cc4-c4ncco4)CC3)c12	200	0.126	
COc1cc(F)ccc1N1CCN(CCCNc2c(C(=O)N(C)C)cnc3nc(C)ccc23)CC1	631	1.26	
COc1ccccc1N1CCN(CCCNc2cccc(C)c2C(=O)N(C)C)CC1	63.1	3.16	
COc1ccccc1N1CCN(CCCNc2ncccc2C(=O)N2CCCC2)CC1	20		0.794
COc1cc(F)ccc1N1CCN(CCCNc2c(C(=O)N(C)C)c[nH]c3c(Cl)cn[n+]2-3)CC1	158	0.794	
COc1ccccc1N1CCN(CCCNc2ncc(O)cc2C(=O)N(C)C)CC1	10	2	
CN(C)C(=O)c1cnc2c(Cl)cccc2c1NCCCN1CCN(c2ccccc2OCC(F)(F)F)CC1	126	0.794	
COc1cc(F)ccc1N1CCN(CCCNc2c(C(=O)N(C)C)cnc3c(C#N)cccc23)CC1	398	1.26	
Cc1ccc(N2CCN(CCCNc3ncccc3C(=O)N(C)C)CC2)c(-n2cccc2)c1	12.6	0.02	
COc1ccccc1N1CCN(CCCNc2ncc(C#N)cc2C(=O)N(C)C)CC1	20	0.794	
COc1ccccc1N1CCN(CCCNc2ncccc2C(N)=O)CC1	10		0.126
COc1ccccc1N1CCN(CCCNc2ccncc2C(=O)N(C(C)C)C(C)C)CC1	251		1.58
CN(C)C(=O)c1cccnc1N1CCC(NCCOc2ccccc2OCC(F)(F)F)CC1	63.1	1.58	1.58
COc1cc(F)ccc1N1CCN(CCCNc2c(C(=O)N(C)C)cnc3c(C(N)=O)cccc23)CC1	158	0.501	
COc1ccccc1N1CCN(CCC(=O)Nc2ccccc2C(=O)N(C)C)CC1	63.1		1.58

Other lines, results leading:

Kb [1] [nM]	Kb [2] [nM]	Ki [3] [nM]	SMILES
10	0.158	0.0794	CN(C)C(=O)c1cccnc1NCCCN1CCN(c2ccccc2OCC2CC2)CC1
10	2		CN(C)C(=O)c1cccnc1NCCCN1CCN(c2ccccc2C#N)CC1
79.4	6.31		CN(C)C(=O)c1cccnc1NCCCN1CCN(c2ccccc2Cc2ccccc2)CC1
		7.94	Cc1cccc(C)c1N1CCN(CCCNc2ncccc2C(=O)N(C)C)CC1
63.1	0.398		CC(C)c1ccccc1N1CCN(CCCNc2ncccc2C(=O)N(C)C)CC1
31.6	0.631		CSc1ccccc1N1CCN(CCCNc2ncccc2C(=O)N(C)C)CC1
10	2	0.794	Cc1ccccc1N1CCN(CCCNc2ncccc2C(=O)N(C)C)CC1
50.1		0.794	CN(C)C(=O)c1cccnc1NCCCN1CCN(c2ccccc2OCC(C)(C)C)CC1
31.6	0.2		CCCc1ccccc1N1CCN(CCCNc2ncccc2C(=O)N(C)C)CC1
79.4	12.6		COc1cc(O)ccc1N1CCN(CCCNc2ncccc2C(=O)N(C)C)CC1
25.1	0.316		CN(C)C(=O)c1cccnc1NCCCN1CCN(c2ccccc2-c2ncco2)CC1
63.1	5.01		CN(C)C(=O)c1cccnc1NCCCN1CCN(c2ccccc2O)CC1
63.1	0.631		CN(C)C(=O)c1cccnc1NCCCN1CCN(c2ccccc2C2CC2)CC1
100	3.16		CN(C)C(=O)c1cccnc1NCCCN1CCN(c2ccccc2OC(F)(F)F)CC1
15.8	6.31	2	CN(C)C(=O)c1cccnc1NCCCN1CCN(c2ccccc2)CC1
7.94	0.501		CCOc1ccccc1N1CCN(CCCNc2ncccc2C(=O)N(C)C)CC1
15.8	0.1		CN(C)C(=O)c1cccnc1NCCCN1CCN(c2ccccc2OCC(F)(F)F)CC1
	200		Cc1cnccc1N1CCN(CCCNc2ncccc2C(=O)N(C)C)CC1
316	12.6		CN(C)C(=O)c1cccnc1NCCCN1CCN(c2ccccc2C(F)(F)F)CC1
